Consider 3 compounds from ChEMBL document CHEMBL1938242, “In vivo evaluation of oral anti-tumoral effect of 3,4-dihydroquinazoline derivative on solid tumor” (Bioorg Med Chem Lett, 2012).

Activity calls are given as the source filed them. The rule behind the calls is not given here.

The subject of series [1] is Mus musculus. Description: Antinociceptive activity in po dosed mouse assessed as time of latency at 100 mg/kg, po administered 1 hr before hot plate test. It is filed as functional, organism-based. Also on record: dose 100 mg/kg.
For series [2], the system named is A549. The experiment in a line: Antitumor activity against human A549 cells xenografted in athymic nu/nu BALB/c mouse assessed as tumor growth inhibition at 5 mg/kg, po administered 5 times weekly for consecutive 39 days. It is filed as functional. As to conditions: A549, 936 h, read-out: GI.
Series [3] has as its system A549. Description: Antitumor activity against human A549 cells xenografted in athymic nu/nu BALB/c mouse assessed as decrease in tumor weight at 1 mg/kg, po administered 5 times weekly for consecutive 39 days (reference value: 0.358 +/- 0.052 g). It is filed as functional.
Series [4] deals with A549. Description: Antitumor activity against human A549 cells xenografted in athymic nu/nu BALB/c mouse assessed as decrease in tumor volume at 1 mg/kg, po administered 5 times weekly for consecutive 39 days (reference value: 224.40 +/- 60.34 mm3). It is filed as functional. Put shortly:
(§1)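 A549 cells (5 × 10⁶) injected s.c. into the left flank of BALB/c nu/nu mice, n = 5 per group. At day 8 (nodules ca. 3 mm³), oral dosing at 1 or 5 mg/kg in ethanol:Cremophor EL:water 1:1:18, five times weekly for 39 days. Caliper measurement weekly; volume from length, width and height. Mean ± SE; Dunnett's test versus vehicle.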

Series [5] has as its system A549. The experiment in a line: Antitumor activity against human A549 cells xenografted in athymic nu/nu BALB/c mouse assessed as tumor growth inhibition at 1 mg/kg, po administered 5 times weekly for consecutive 39 days. It is filed as functional. As to conditions: A549, 936 h, read-out: GI.
The test system of series [6] is A549. The experiment in a line: Antitumor activity against human A549 cells xenografted in athymic nu/nu BALB/c mouse assessed as decrease in tumor volume at 5 mg/kg, po administered 5 times weekly for consecutive 39 days relative to paclitaxel. It is filed as functional. Put shortly:
as §1

Series [7] relates to Mus musculus. Description: Toxicity in athymic nu/nu BALB/c mouse bearing human A549 cells assessed as change in total body weight at 1 to 5 mg/kg, po administered 5 times weekly for consecutive 39 days. It is filed as organism-based. Also on record: dose 1-5 mg/kg, route oral. Conditions: in vivo, 936 h. The essentials:
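A549 cells (5 × 10⁶ cells/mL) were injected s.c. into the left flank of BALB/c nu/nu nude mice. After 8 days, once nodules were visible (ca. 3 mm³), mice got oral doses in ethanol:Cremophor EL:distilled water (1:1:18) five times per week for 39 days, with vehicle-only controls (n = 5/group). Total body weights were followed over the period (mean ± SE; Dunnett's test versus control).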

In series [8] the test system is A549. The experiment in a line: Antitumor activity against human A549 cells xenografted in athymic nu/nu BALB/c mouse assessed as decrease in tumor weight at 5 mg/kg, po administered 5 times weekly for consecutive 39 days (reference value: 0.358 +/- 0.052 g). It is filed as functional.
Series [9] deals with Mus musculus. Description: Antinociceptive activity in po dosed mouse assessed as inhibition of acetic acid-induced writhing measured every 5 mins for 20 mins pretreated 1 hr before acetic acid challenge. It is filed as functional, organism-based. The essentials:
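Mice (n = 7 per group) given 10 or 50 mg/kg orally; 1 h later injected ip with 0.7% (v/v) acetic acid, 10 mL/kg. After a 5-min delay, writhes counted for 20 min. Comparison with vehicle controls by Dunnett's test; mean ± S.D.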

The subject of series [10] is Mus musculus. Description: Antinociceptive activity in po dosed mouse assessed as time of latency at 10 or 50 mg/kg, po administered 1 hr before hot plate test. It is filed as functional, organism-based. Set-up: dose 50 mg/kg. The essentials:
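Mice (n = 10 per group) given 10 or 50 mg/kg orally; 1 h later placed on a hot plate at 55 ± 0.5 °C. Latency recorded at 0 and 30 min. Comparison with vehicle control by Dunnett's test; mean ± S.D.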

Series [11] deals with Mus musculus. The experiment in a line: Toxicity in athymic nu/nu BALB/c mouse bearing human A549 cells assessed as decrease in body weight at 5 mg/kg, po administered 5 times weekly for consecutive 39 days measured on day 19 to 22 post dosing. As to conditions: in vivo, 936 h.
Series [12] has as its target Voltage-dependent N-type calcium channel subunit alpha-1B (Homo sapiens, UniProt Q00975). The experiment in a line: Inhibition of N-type calcium channel alpha 1 B.
Series [13] has as its system A549. Description: Antitumor activity against human A549 cells xenografted in athymic nu/nu BALB/c mouse assessed as decrease in tumor volume at 5 mg/kg, po administered 5 times weekly for consecutive 39 days (reference value: 224.40 +/- 60.34 mm3). It is filed as functional. Put shortly: as §1
In series [14] the test system is A549. Description: Antitumor activity against human A549 cells xenografted in po dosed athymic nu/nu BALB/c mouse assessed as decrease in tumor volume administered 5 times weekly for consecutive 39 days. It is filed as functional, organism-based. The essentials:
as §1

Series [15] has as its system A549. The experiment in a line: Antitumor activity against human A549 cells xenografted in athymic nu/nu BALB/c mouse assessed as decrease in tumor weight at 10 mg/kg, ip administered twice per week for consecutive 39 days (reference value: 0.358 +/- 0.052 g). As to conditions: route intraperitoneal. It is filed as functional. Put shortly:
(§2)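 A549 s.c. flank xenografts (5 × 10⁶ cells) in BALB/c nu/nu mice, n = 5. From day 8, given 10 mg/kg ip in ethanol:Cremophor EL:water 1:1:18, twice weekly for 39 days. Excised tumors weighed at the end. Inhibition % = 100 × (C − T)/C using mean tumor weights versus vehicle. Mean ± SE.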

The test system of series [16] is A549. Description: Antitumor activity against human A549 cells xenografted in athymic nu/nu BALB/c mouse assessed as decrease in tumor volume at 10 mg/kg, ip administered twice per week for consecutive 39 days (reference value: 224.40 +/- 60.34 mm3). It is filed as functional. Conditions: route intraperitoneal.
The test system of series [17] is Mus musculus. Description: Toxicity in athymic nu/nu BALB/c mouse bearing human A549 cells assessed as change in total body weight at 10 mg/kg, ip administered twice per week for consecutive 39 days. It is filed as organism-based. Also on record: dose 10 mg/kg, route intraperitoneal. Conditions: in vivo, 936 h. The essentials:
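Mice bearing A549 s.c. flank xenografts, n = 5 per group, given 10 mg/kg ip in ethanol:Cremophor EL:water 1:1:18, twice weekly over 39 days starting day 8. Total body weights tracked through the study and compared with vehicle control. Mean ± SE.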

For series [18], the system named is A549. Description: Antitumor activity against human A549 cells xenografted in athymic nu/nu BALB/c mouse assessed as tumor growth inhibition at 10 mg/kg, ip administered twice per week for consecutive 39 days. It is filed as functional. Conditions: 936 h, route intraperitoneal, read-out: GI. The essentials:
as §2

Voltage-dependent N-type calcium channel subunit alpha-1B, sequence (Q00975 whole entry): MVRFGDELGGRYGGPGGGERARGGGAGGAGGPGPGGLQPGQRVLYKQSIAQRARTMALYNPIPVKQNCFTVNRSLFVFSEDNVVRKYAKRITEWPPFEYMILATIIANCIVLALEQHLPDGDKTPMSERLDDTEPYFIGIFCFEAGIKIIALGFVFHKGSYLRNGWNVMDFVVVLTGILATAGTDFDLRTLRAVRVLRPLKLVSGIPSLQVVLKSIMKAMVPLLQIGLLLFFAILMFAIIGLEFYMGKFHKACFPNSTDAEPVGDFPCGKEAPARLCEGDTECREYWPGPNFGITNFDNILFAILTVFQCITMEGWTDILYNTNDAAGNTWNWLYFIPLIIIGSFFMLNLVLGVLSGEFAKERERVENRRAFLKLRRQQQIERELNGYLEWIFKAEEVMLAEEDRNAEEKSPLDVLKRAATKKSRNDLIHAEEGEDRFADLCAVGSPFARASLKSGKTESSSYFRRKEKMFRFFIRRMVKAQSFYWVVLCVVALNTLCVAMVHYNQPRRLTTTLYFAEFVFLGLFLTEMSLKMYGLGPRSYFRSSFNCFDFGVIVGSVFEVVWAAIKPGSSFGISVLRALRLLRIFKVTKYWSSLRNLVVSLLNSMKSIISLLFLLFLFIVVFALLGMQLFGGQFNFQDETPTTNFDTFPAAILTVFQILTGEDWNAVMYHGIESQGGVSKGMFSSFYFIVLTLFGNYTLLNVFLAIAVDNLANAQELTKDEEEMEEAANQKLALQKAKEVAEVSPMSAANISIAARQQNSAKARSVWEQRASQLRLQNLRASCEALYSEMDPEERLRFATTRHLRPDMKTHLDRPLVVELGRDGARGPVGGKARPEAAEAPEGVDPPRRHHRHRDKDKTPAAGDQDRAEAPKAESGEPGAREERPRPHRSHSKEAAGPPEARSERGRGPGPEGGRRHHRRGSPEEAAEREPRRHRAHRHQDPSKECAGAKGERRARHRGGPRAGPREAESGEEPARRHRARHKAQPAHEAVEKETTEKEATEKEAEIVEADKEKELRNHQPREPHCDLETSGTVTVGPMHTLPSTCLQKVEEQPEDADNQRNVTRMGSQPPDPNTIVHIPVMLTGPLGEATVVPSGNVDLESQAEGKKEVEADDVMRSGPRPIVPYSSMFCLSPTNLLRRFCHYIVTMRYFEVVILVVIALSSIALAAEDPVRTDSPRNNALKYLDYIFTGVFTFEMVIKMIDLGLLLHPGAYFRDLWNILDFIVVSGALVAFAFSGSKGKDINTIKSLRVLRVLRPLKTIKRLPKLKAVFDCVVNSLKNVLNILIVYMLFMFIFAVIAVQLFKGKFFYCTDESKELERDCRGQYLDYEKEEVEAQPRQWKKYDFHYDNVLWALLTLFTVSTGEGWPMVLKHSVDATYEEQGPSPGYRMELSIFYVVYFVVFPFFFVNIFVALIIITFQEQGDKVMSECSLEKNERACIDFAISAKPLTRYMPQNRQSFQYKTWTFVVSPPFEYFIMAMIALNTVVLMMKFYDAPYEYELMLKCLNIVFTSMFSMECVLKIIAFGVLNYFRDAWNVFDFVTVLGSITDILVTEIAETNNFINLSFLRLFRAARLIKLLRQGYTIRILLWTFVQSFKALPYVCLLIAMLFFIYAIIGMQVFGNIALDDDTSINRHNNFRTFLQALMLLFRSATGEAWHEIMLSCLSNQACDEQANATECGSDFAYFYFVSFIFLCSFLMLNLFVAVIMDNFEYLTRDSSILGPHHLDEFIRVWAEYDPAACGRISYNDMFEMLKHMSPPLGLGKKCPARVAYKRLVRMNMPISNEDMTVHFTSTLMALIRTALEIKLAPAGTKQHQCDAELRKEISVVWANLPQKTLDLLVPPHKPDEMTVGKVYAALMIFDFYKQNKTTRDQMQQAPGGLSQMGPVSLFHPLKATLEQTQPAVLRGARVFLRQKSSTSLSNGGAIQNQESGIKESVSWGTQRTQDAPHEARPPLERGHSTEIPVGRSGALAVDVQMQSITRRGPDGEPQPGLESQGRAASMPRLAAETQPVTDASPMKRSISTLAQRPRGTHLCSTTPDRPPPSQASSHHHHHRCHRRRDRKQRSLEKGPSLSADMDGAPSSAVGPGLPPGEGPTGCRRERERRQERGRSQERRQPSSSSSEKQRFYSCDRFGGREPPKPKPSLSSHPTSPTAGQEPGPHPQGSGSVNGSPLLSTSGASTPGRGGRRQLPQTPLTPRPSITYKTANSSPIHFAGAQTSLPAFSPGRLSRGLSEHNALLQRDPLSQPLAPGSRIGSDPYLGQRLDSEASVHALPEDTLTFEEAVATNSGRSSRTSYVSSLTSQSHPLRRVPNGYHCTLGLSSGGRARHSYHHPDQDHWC

On to `CC(C)Cc1ccc(C(C)C(=O)O)cc1` (stereo not drawn), for which the result with Mus musculus [1] was Active.
As to `CN(C)CCCCCN(C)C1=Nc2ccccc2C(CC(=O)NCc2ccccc2)N1c1ccc(-c2ccccc2)cc1.Cl.Cl` (stereo not drawn), the inhibition in vivo at 5 mg/kg in the series with A549 [2] turned out to be 67%. The Activity is 0.142 g with A549 [3]; 27.05 mm3 with A549 [4]; “Non-toxic” in the series with Mus musculus [7]; 0.12 g with A549 [8]; “Dose-dependent effect” in the series on Mus musculus [9]; “Toxic” in the series with Mus musculus [11]. In addition, the Activity is 7.9 mm3 in the series with A549 [13] and “Dose-dependent effect” in the series with A549 [14]. Moreover, the inhibition in vivo at 1 mg/kg with A549 [5] came to 60%. Further, the “fold change (FC)” value with A549 [6] amounted to 3. Besides, the result in the series with Mus musculus [10] was inactive. In series [12], the IC50 turned out to be 4.9 µM.
Consider `CC(=O)O[C@H]1C(=O)[C@@]2(C)[C@H]([C@H](OC(=O)c3ccccc3)[C@]3(O)C[C@H](OC(=O)[C@H](O)[C@@H](NC(=O)c4ccccc4)c4ccccc4)C(C)=C1C3(C)C)[C@]1(OC(C)=O)CO[C@@H]1C[C@@H]2O` [PACLITAXEL], for which the results for the Activity in the series on A549 [15], in the series with A549 [16] and in the series with Mus musculus [17] were 0.17 g, 22.9 mm3 and “Non-toxic”, respectively. The inhibition in vivo at 10 mg/kg with A549 [18] was determined as 53%.
